Laboratory results from ChEMBL document CHEMBL1938334, “Quinoline tricyclic derivatives. Design, synthesis and evaluation of the antiviral activity of three new classes of RNA-dependent RNA polymerase inhibitors” (Bioorg Med Chem, 2011).

Tested on: Human orthopneumovirus
Experiment: Antiviral activity against Human respiratory syncytial virus A2 infected in african green monkey Vero 76 cells assessed as reduction of virus-induced plaque formation after 5 days using crystal violet staining
Assay type: functional, organism-based
Conditions: 120 h

| SMILES | EC50 [µM] |
| --- | --- |
| O=c1[nH]c2cc3cccnc3c(Cl)c2nc1-c1ccccc1 | 12 |

Tested on: Human immunodeficiency virus 1
Experiment: Antiviral activity against HIV1 3B infected in human MT4 cells assessed as inhibition of virus-induced cytopathogenicity after 4 days by MTT assay
Assay type: functional, organism-based
Conditions: Human immunodeficiency virus 1, 3B, MT4, 96 h
How it was run: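 MT-4 cells (1×10^4 per well) were infected with HIV-1 IIIB at 100 CCID50, m.o.i. 0.01, together with serial compound dilutions. Viability was read by MTT after 4 days at 37 °C. EC50 was taken by linear regression versus untreated controls. Mean of three determinations.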

| SMILES | EC50 [µM] |
| --- | --- |
| O=c1[nH]c2cc3cccnc3c(Cl)c2nc1-c1ccccc1 | > 22 |

Tested on: CCRF-SB
Experiment: Cytotoxicity against human CCRF-SB cells after 96 hrs by MTT assay
Assay type: functional
Conditions: not given
How it was run: (§1)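 Cells were seeded at 1×10^5 cells/mL: leukaemia/lymphoma lines in RPMI-1640, solid tumour and fibroblast lines in specific media, all with 10% FCS. Serial compound dilutions were applied for 96 h at 37 °C, 5% CO2, under conditions allowing controls at least three rounds of multiplication. Viability was read by MTT. CC50 by linear regression. Mean of three determinations.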

| SMILES | CC50 [µM] |
| --- | --- |
| O=c1[nH]c2cc3cccnc3c(Cl)c2nc1-c1ccccc1 | 19 |

Tested on: DU-145
Experiment: Cytotoxicity against human DU145 cells after 96 hrs by MTT assay
Assay type: functional
Conditions: DU-145, 96 h
How it was run: as §1

| SMILES | CC50 [µM] |
| --- | --- |
| O=c1[nH]c2cc3cccnc3c(Cl)c2nc1-c1ccccc1 | 7.4 |

Tested on: not listed separately
Experiment: Inhibition of HCV1b BK 6xHis-tagged recombinant NS5B Cdelta 21 RNA dependent RNA polymerase expressed in Escherichia coli (DE3) using GTP as substrate preincubated for 30 mins before substrate addition measured after 120 mins by fluorescence assay
Set-up: species or system Hepatitis C virus (isolate BK)
Conditions: not given
How it was run: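 His-tagged NS5B (BVDV C-terminal Δ24; HCV1b Δ21) from E. coli Rosetta 2(DE3)pLysS, Ni-NTA purified, 500–600 ng per 20 μL. The template was poly(rC) 10 μg/mL and the primer oligo(rG)12 0.1 μg/mL, with GTP 80 μM. Buffer: 20 mM Tris pH 7.0, 0.5 mM MnCl2 or 5 mM MgCl2, 5% DMSO. Enzyme/drug 30 min at RT, then GTP added; 120 min at 37 °C (BVDV) or 25 °C (HCV). Read-out was dsRNA dye fluorescence (ex 480/em 520). IC50 from dose–response fits.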

| SMILES | IC50 [µM] |
| --- | --- |
| O=c1[nH]c2cc3cccnc3c(Cl)c2nc1-c1ccccc1 | > 10 |

Tested on: not listed separately
Experiment: Cytotoxicity against human GS4.1 cells
Assay type: cell-based
Conditions: not given
How it was run: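 Huh-7 cells carrying HCV genotype 1b subgenomic replicon, grown in D-MEM/10% FBS with 0.5 mg/mL G418. Seeded at 7.5×10^3 cells/well with two-fold serial dilutions (top 75 μM), incubated 72 h at 37 °C. Viability by MTS-type Cell Titer 96 Aqueous One reagent; CC50 from % cytotoxicity versus concentration curves.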

| SMILES | CC50 [µM] |
| --- | --- |
| O=c1[nH]c2cc3cccnc3c(Cl)c2nc1-c1ccccc1 | 11 |

Tested on: not listed separately
Experiment: Cytotoxicity against MDBK cells after 48 to 96 hrs by MTT assay
Assay type: cell-based, Bos taurus
Conditions: cattle
How it was run: (§2)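 MDBK seeded at 6×10^5 and BHK at 1×10^6 cells/mL in MEM-Earle's with L-glutamine, 1 mM pyruvate, kanamycin, plus 10% horse serum (MDBK) or 10% FBS (BHK). Cells were grown at 37 °C, 5% CO2 with serial compound dilutions (DMSO stocks diluted in medium). Viability by MTT after 48–96 h. CC50 was taken by linear regression versus untreated controls; three independent determinations.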

| SMILES | CC50 [µM] |
| --- | --- |
| O=c1[nH]c2cc3cccnc3c(Cl)c2nc1-c1ccccc1 | > 100 |

Tested on: Reovirus sp.
Experiment: Antiviral activity against Reovirus type-1 3651 infected in hamster BHK21 cells assessed as inhibition of virus-induced cytopathogenicity after 3 to 4 days by MTT assay
Assay type: functional, organism-based
Conditions: Reovirus sp., 3651, BHK-21
How it was run: (§3)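 Host cells were seeded in 96-well plates at 3×10^4 cells/well (MDBK) or 5×10^4 cells/well (BHK-21) and grown to confluent monolayers overnight. They were infected at m.o.i. 0.01 in maintenance MEM with 0.5% inactivated FBS. Serial compound dilutions were added after 1 h. Viability was read by MTT after 3–4 days at 37 °C. EC50 was taken by linear regression against untreated controls. Mean of three determinations.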

| SMILES | EC50 [µM] |
| --- | --- |
| O=c1[nH]c2cc3cccnc3c(Cl)c2nc1-c1ccccc1 | > 100 |

Tested on: HepG2
Experiment: Cytotoxicity against human HepG2 cells after 96 hrs by MTT assay
Assay type: functional
Conditions: HepG2, 96 h
How it was run: as §1

| SMILES | CC50 [µM] |
| --- | --- |
| O=c1[nH]c2cc3cccnc3c(Cl)c2nc1-c1ccccc1 | 8 |

Tested on: not listed separately
Experiment: Antiviral activity against Vaccinia virus Lister Elstree infected in african green monkey Vero 76 cells assessed as reduction of virus-induced plaque formation after 3 days using crystal violet staining
Assay type: functional, cell-based
Conditions: 72 h

| SMILES | EC50 [µM] |
| --- | --- |
| O=c1[nH]c2cc3cccnc3c(Cl)c2nc1-c1ccccc1 | > 100 |

Tested on: not listed separately
Experiment: Antiviral activity against Bovine viral diarrhea virus 1-NADL infected in MDBK cells assessed as inhibition of virus-induced cytopathogenicity after 3 to 4 days by MTT assay
Assay type: functional, cell-based
Conditions: Bovine viral diarrhea virus isolates and strains
How it was run: as §3

| SMILES | EC50 [µM] |
| --- | --- |
| O=c1[nH]c2cc3cccnc3c(Cl)c2nc1-c1ccccc1 | 11 |

Tested on: Human alphaherpesvirus 1
Experiment: Antiviral activity against Human herpesvirus 1 strain KOS infected in african green monkey Vero 76 cells assessed as reduction of virus-induced plaque formation after 3 days using crystal violet staining
Assay type: functional, organism-based
Conditions: Human alphaherpesvirus 1, KOS, 72 h

| SMILES | EC50 [µM] |
| --- | --- |
| O=c1[nH]c2cc3cccnc3c(Cl)c2nc1-c1ccccc1 | > 100 |

Tested on: MCF7
Experiment: Cytotoxicity against human MCF7 cells after 96 hrs by MTT assay
Assay type: functional
Conditions: MCF7, 96 h
How it was run: as §1

| SMILES | CC50 [µM] |
| --- | --- |
| O=c1[nH]c2cc3cccnc3c(Cl)c2nc1-c1ccccc1 | 7.6 |

Tested on: not listed separately
Experiment: Cytotoxicity against BHK21 cells after 48 to 96 hrs by MTT assay
Assay type: cell-based, Mesocricetus auratus, BHK-21
Conditions: hamster
How it was run: as §2

| SMILES | CC50 [µM] |
| --- | --- |
| O=c1[nH]c2cc3cccnc3c(Cl)c2nc1-c1ccccc1 | > 100 |

Tested on: not listed separately
Experiment: Cytotoxicity against human MT4 cells after 96 hrs by MTT assay
Assay type: cell-based
Conditions: not given
How it was run: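 Exponentially growing MT-4 cells seeded at 1×10^5 cells/mL in RPMI-1640 with 10% FBS, penicillin and streptomycin. Incubated with serial compound dilutions at 37 °C, 5% CO2 for 96 h; viability by MTT. CC50 by linear regression relative to untreated controls; mean of three independent determinations.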

| SMILES | CC50 at 96 h [µM] |
| --- | --- |
| O=c1[nH]c2cc3cccnc3c(Cl)c2nc1-c1ccccc1 | 22 |

Tested on: Poliovirus 1
Experiment: Antiviral activity against Human poliovirus 1 strain Sabin Chat infected in african green monkey Vero 76 cells assessed as virus-induced reduction of plaque formation after 2 days using crystal violet staining
Assay type: functional, cell-based
Conditions: Enterovirus C, 48 h

| SMILES | EC50 [µM] |
| --- | --- |
| O=c1[nH]c2cc3cccnc3c(Cl)c2nc1-c1ccccc1 | > 100 |

Tested on: CCRF-CEM
Experiment: Cytotoxicity against human CCRF-CEM cells after 96 hrs by MTT assay
Assay type: functional
Conditions: not given
How it was run: as §1

| SMILES | CC50 [µM] |
| --- | --- |
| O=c1[nH]c2cc3cccnc3c(Cl)c2nc1-c1ccccc1 | 16 |

Tested on: Coxsackievirus B5
Experiment: Antiviral activity against Human coxsackievirus B5 Ohio-1 infected in african green monkey Vero 76 cells assessed as reduction of virus-induced plaque formation after 3 days using crystal violet staining
Assay type: functional, organism-based
Conditions: Enterovirus B, Ohio-1, Vero, 72 h

| SMILES | EC50 [µM] |
| --- | --- |
| O=c1[nH]c2cc3cccnc3c(Cl)c2nc1-c1ccccc1 | > 100 |

Tested on: not listed separately
Experiment: Cytotoxicity against african green monkey Vero 76 cells after 48 to 96 hrs by crystal violet staining
Assay type: cell-based
Conditions: chlorocebus sabaeus
How it was run: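 Vero-76 cells were seeded at 4×10^5 cells/mL in D-MEM with L-glutamine, kanamycin and 10% FBS, then exposed to serial compound dilutions at 37 °C, 5% CO2 for 48–96 h. Viability was read by crystal violet staining. 50% cytotoxic concentration by linear regression relative to untreated controls; mean of three independent determinations.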

| SMILES | CC50 [µM] |
| --- | --- |
| O=c1[nH]c2cc3cccnc3c(Cl)c2nc1-c1ccccc1 | > 100 |

Tested on: not listed separately
Experiment: Inhibition of Bovine viral diarrhea virus 1-NADL recombinant NS5B Cdelta 21 RNA dependent RNA polymerase expressed in Escherichia coli (DE3) using GTP as substrate preincubated for 30 mins before substrate addition measured after 120 mins by fluorescence assay
Conditions: not given

| SMILES | IC50 [µM] |
| --- | --- |
| O=c1[nH]c2cc3cccnc3c(Cl)c2nc1-c1ccccc1 | 1 |

Tested on: SK-MES-1
Experiment: Cytotoxicity against human SKMES1 cells after 96 hrs by MTT assay
Assay type: functional
Conditions: SK-MES-1, 96 h
How it was run: as §1

| SMILES | CC50 [µM] |
| --- | --- |
| O=c1[nH]c2cc3cccnc3c(Cl)c2nc1-c1ccccc1 | 8 |

Tested on: Hepatitis C virus
Experiment: Antiviral activity against HCV1b infected in human GS4.1 cells assessed as inhibition of virus-induced cytopathogenicity by measuring viral NS4A protein level after 72 hrs by ELISA
Assay type: functional, organism-based, Hepacivirus hominis
Conditions: genotype 1b
How it was run: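 GS4.1 cells are Huh-7 cells carrying a genotype 1b subgenomic replicon, kept in 0.5 mg/mL G418. They were seeded at 7.5×10^3 cells/well with two-fold serial dilutions of compound (top 75 μM) and incubated 72 h at 37 °C. Huh-7 cells without the replicon served as negative control. NS4A was measured by cell ELISA with anti-NS4A mAb A-236, peroxidase and o-phenylenediamine, A492. EC50 came from four-parameter sigmoidal fit.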

| SMILES | EC50 [µM] |
| --- | --- |
| O=c1[nH]c2cc3cccnc3c(Cl)c2nc1-c1ccccc1 | > 11 |

Tested on: SK-MEL-28
Experiment: Cytotoxicity against human SK-MEL-28 cells after 96 hrs by MTT assay
Assay type: functional
Conditions: SK-MEL-28, 96 h
How it was run: as §1

| SMILES | CC50 [µM] |
| --- | --- |
| O=c1[nH]c2cc3cccnc3c(Cl)c2nc1-c1ccccc1 | 5.6 |

Tested on: Yellow fever virus
Experiment: Antiviral activity against Yellow fever virus 17D Stamaril Pasteur J07B01 infected in hamster BHK21 cells assessed as inhibition of virus-induced cytopathogenicity after 3 to 4 days by MTT assay
Assay type: functional, cell-based
Conditions: Stamaril Pasteur J07B01, BHK-21
How it was run: as §3

| SMILES | EC50 [µM] |
| --- | --- |
| O=c1[nH]c2cc3cccnc3c(Cl)c2nc1-c1ccccc1 | > 100 |

Tested on: not listed separately
Experiment: Cytotoxicity against human CRL7065 cells after 96 hrs by MTT assay
Assay type: cell-based, CRL-7065
Conditions: not given
How it was run: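 Foreskin fibroblasts seeded at 1×10^5 cells/mL in specific medium with 10% FCS and antibiotics; serial compound dilutions, 37 °C, 5% CO2, 96 h, under conditions allowing untreated controls at least three rounds of multiplication. MTT read-out; concentration reducing proliferation by 50% by linear regression versus untreated controls; three independent determinations.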

| SMILES | CC50 at 96 h [µM] |
| --- | --- |
| O=c1[nH]c2cc3cccnc3c(Cl)c2nc1-c1ccccc1 | 16 |

Tested on: Vesicular stomatitis Indiana virus
Experiment: Antiviral activity against clinical isolate Vesicular stomatitis Indiana virus infected in african green monkey Vero 76 cells assessed as reduction of virus-induced plaque formation after 2 days using crystal violet staining
Assay type: functional, organism-based
Conditions: 48 h

| SMILES | EC50 [µM] |
| --- | --- |
| O=c1[nH]c2cc3cccnc3c(Cl)c2nc1-c1ccccc1 | > 100 |
